This note sets out measurements from ChEMBL document CHEMBL1138474, “Modulation of the transient receptor potential vanilloid channel TRPV4 by 4alpha-phorbol esters: a structure-activity study” (J Med Chem, 2009).

A word on the pEC50: it is the EC50 on a negative log10 scale, so that one unit is a factor of ten.

Assay [1] addresses Transient receptor potential cation channel subfamily V member 4 (Mus musculus, UniProt Q9EPK8). Description: (§1) Activation of mouse wild type TRPV4 expressed in HEK293 cells assessed as increase in intracellular calcium concentration. The format is cell-based. Put shortly:
(§2)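 mTRPV4 (wild type or the Y556A, S557A or W586A TM3-4 mutant) in pCAGGS/Ires-GFP was transiently transfected into HEK293 cells and incubated overnight. GFP-positive cells on poly-L-lysine coverslips were loaded with 4 µM Fura-2 AM for 30 min at 37 °C and perfused with Krebs solution (1.5 mM CaCl2, pH 7.4). The 340/380 nm ratio (510 nm emission) gave ∆Fura-2 ratio. EC50 came from a Hill fit, >15 cells, three transfections.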

Assay [2] deals with Transient receptor potential cation channel subfamily V member 4 (Mus musculus) (UniProt Q9EPK8). In words: Activation of mouse wild type TRPV4 expressed in HEK293 cells assessed as outward-inward rectifying current density at 500 nM at a holding potential of 100 mV by whole cell patch-clamp assay in absence of calcium. The format is cell-based. In a few lines: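 Whole-cell patch clamp was run on mTRPV4-transfected HEK293 cells using ramps from -100 to +100 mV. CaCl2 was omitted from both solutions. Bath (mM): 150 NaCl, 6 CsCl, 1 MgCl2, 10 glucose, 10 HEPES, pH 7.4. Pipette (mM): 20 CsCl, 100 aspartate, 1 MgCl2, 10 HEPES, 4 Na-ATP, 10 BAPTA, pH 7.4. Agonist was added to the bath. Five cells, >2 transfections.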
For orientation: In patch-clamp work, channel activity is measured electrically.

The target is the same in assay [3]. The description is as §1. The assay is classed as cell-based. In a few lines:
as §2

Assay [4] has the same target. In words: Activation of mouse wild type TRPV4 expressed in HEK293 cells assessed as increase in intracellular calcium concentration at 1 uM in presence of TRP antagonist ruthenium red. The format is functional, cell-based. Put shortly:
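Single-cell fura-2 imaging was done on GFP-positive HEK293 cells transiently expressing mTRPV4, perfused with Krebs buffer (1.5 mM CaCl2, pH 7.4). Agonist at 1 µM was applied in the bath, and ruthenium red 1 µM was added to the extracellular solution as indicated. The read-out was the 340/380 nm ratio change. Three independent experiments were run.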

Assay [5] concerns the target Transient receptor potential cation channel subfamily V member 4 (Mus musculus, UniProt Q9EPK8, Y556A). Description: Activation of mouse TRPV4 Y556A mutant expressed in HEK293 cells assessed as increase in intracellular calcium concentration. The assay is classed as cell-based. In a few lines:
as §2
A general note: Calcium assays in cells follow changes in intracellular calcium, usually with a dye or a luminescent sensor.

Assay [6] has as its target Transient receptor potential cation channel subfamily V member 4 (Mus musculus, UniProt Q9EPK8, W586A). Description: Activation of mouse TRPV4 W586A mutant expressed in HEK293 cells assessed as increase in intracellular calcium concentration. The format is cell-based. Put shortly:
as §2

Assay [7] addresses Transient receptor potential cation channel subfamily V member 4 (Mus musculus, UniProt Q9EPK8, S557A). Description: Activation of mouse TRPV4 S557A mutant expressed in HEK293 cells assessed as increase in intracellular calcium concentration. The assay is classed as cell-based. In a few lines:
as §2

Assay [8] concerns the target Transient receptor potential cation channel subfamily V member 4 (Mus musculus) (UniProt Q9EPK8). In words: Activation of mouse wild type TRPV4 expressed in HEK293 cells assessed as outward-inward rectifying current density at 500 nM at a holding potential of 100 mV by whole cell patch-clamp assay in presence of calcium. The format is cell-based. In a few lines: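 Whole-cell patch clamp was run on mTRPV4-transfected HEK293 cells using ramps from -100 to +100 mV. Bath (mM): 150 NaCl, 6 CsCl, 1 MgCl2, 5 CaCl2, 10 glucose, 10 HEPES, pH 7.4. Pipette (mM): 20 CsCl, 100 aspartate, 1 MgCl2, 10 HEPES, 4 Na-ATP, 10 BAPTA, free Ca2+ buffered to 200 nM, pH 7.4. Agonist was added to the bath. Five cells, >2 transfections.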

Assay [9] relates to HEK293. Description: Effect on intracellular calcium level in non transfected HEK293 cells. The format is functional, cell-based. The conditions noted are these: Homo sapiens. In a few lines:
(§3)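 GFP-negative cells from the same coverslips as the mTRPV4-transfected HEK293 cells served as untransfected controls. Cells were loaded with 4 µM Fura-2 AM for 30 min at 37 °C and perfused with Krebs solution (pH 7.4). ∆Fura-2 ratio was taken as (Rt−Rt0)/Rt0 from 340/380 nm excitation, with background subtracted.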

Assay [10] concerns HEK293. In words: Effect on intracellular calcium level in non transfected HEK293 cells assessed as increase in fura-2 ratio. The conditions noted are these: Homo sapiens. The format is functional, cell-based. Put shortly:
as §3

pEC50: −log10 of the molar value. Activity calls are given as the source filed them. The rule behind the calls is not given here.

Sequence of Transient receptor potential cation channel subfamily V member 4 (Mus musculus) (Q9EPK8 whole entry): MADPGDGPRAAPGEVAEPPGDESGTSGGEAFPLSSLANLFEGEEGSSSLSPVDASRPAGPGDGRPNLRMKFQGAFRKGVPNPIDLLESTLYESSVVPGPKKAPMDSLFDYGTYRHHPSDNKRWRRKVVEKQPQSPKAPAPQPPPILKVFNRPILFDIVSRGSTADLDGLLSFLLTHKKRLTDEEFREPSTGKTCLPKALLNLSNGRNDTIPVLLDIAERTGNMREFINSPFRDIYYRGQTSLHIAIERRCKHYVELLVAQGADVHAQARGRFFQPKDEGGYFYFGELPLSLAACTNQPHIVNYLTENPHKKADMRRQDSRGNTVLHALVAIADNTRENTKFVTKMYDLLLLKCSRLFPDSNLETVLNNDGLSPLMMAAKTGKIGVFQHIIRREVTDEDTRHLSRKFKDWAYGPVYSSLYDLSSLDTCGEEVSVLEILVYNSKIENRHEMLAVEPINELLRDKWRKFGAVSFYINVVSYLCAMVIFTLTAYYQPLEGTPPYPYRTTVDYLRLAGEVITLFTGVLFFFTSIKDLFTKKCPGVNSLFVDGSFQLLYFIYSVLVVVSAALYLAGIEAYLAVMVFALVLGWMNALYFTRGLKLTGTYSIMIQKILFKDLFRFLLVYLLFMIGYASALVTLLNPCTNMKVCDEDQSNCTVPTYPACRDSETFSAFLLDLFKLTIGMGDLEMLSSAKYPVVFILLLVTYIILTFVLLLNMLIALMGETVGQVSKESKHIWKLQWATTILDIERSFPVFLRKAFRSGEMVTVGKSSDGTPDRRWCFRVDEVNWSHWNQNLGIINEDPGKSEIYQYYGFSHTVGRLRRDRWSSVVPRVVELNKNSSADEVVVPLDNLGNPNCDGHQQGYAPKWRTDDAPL
Sequence of Transient receptor potential cation channel subfamily V member 4 (Mus musculus, UniProt Q9EPK8) (Q9EPK8 whole entry, the tested form may be a part): as the sequence (Q9EPK8 whole entry) above
Sequence of Transient receptor potential cation channel subfamily V member 4 (Mus musculus, UniProt Q9EPK8, Y556A) (Q9EPK8 whole entry Y556A): as the sequence (Q9EPK8 whole entry) above, with Y556A counted along it
Sequence of Transient receptor potential cation channel subfamily V member 4 (Mus musculus, UniProt Q9EPK8, W586A) (Q9EPK8 whole entry W586A): as the sequence (Q9EPK8 whole entry) above, with W586A counted along it
Sequence of Transient receptor potential cation channel subfamily V member 4 (Mus musculus, UniProt Q9EPK8, S557A) (Q9EPK8 whole entry S557A): as the sequence (Q9EPK8 whole entry) above, with S557A counted along it

In the case of `CCCCCCCCCC(=O)O[C@@H]1[C@@H](C)[C@]2(O)[C@@H]3C=C(C)C(=O)[C@@H]3CC(CO)=C[C@H]2[C@@H]2C(C)(C)[C@]12OC(=O)CCCCCCCCC`, the pEC50 in assay [1] is less than 4.30.

With `CCCCCC(=O)O[C@@H]1[C@@H](C)[C@@]2(O)[C@@H](C=C(CO)C[C@@]3(O)C(=O)C(C)=C[C@@H]23)[C@@H]2C(C)(C)[C@]12OC(=O)CCCCC`, the Activity in [2] was 806; in assay [3] it was “Dose-dependent effect”; in assay [8], 354. In addition, the pEC50 in [1] is 7.15; in [5], 5.55; in assay [6], 5.55; in [7] it was 6.44. Moreover, the result (in [4]; in the assay with HEK293 [9]) was inactive.

With `CCCCCCCCC(=O)O[C@@H]1[C@@H](C)[C@@]2(O)[C@@H](C=C(CO)C[C@@]3(O)C(=O)C(C)=C[C@@H]23)[C@@H]2C(C)(C)[C@]12OC(=O)CCCCCCCC`, the pEC50 in assay [1] was less than 4.30.

As for `CCCCCCCCCCCCCC(=O)O[C@@H]1[C@@H](C)[C@@]2(O)[C@@H](C=C(CO)C[C@@]3(O)C(=O)C(C)=C[C@@H]23)[C@@H]2C(C)(C)[C@]12OC(=O)CCCCCCCCCCCCC`, the pEC50 in assay [1] was 5.55.

Turning to `CC(=O)O[C@@H]1[C@@H](C)[C@@]2(O)[C@@H](C=C(CO)C[C@@]3(O)C(=O)C(C)=C[C@@H]23)[C@@H]2C(C)(C)[C@]12OC(C)=O`, the pEC50 in [1] was less than 4.30.

As for `CCCCCCCC(=O)O[C@@H]1[C@@H](C)[C@@]2(O)[C@@H](C=C(CO)C[C@@]3(O)C(=O)C(C)=C[C@@H]23)[C@@H]2C(C)(C)[C@]12OC(=O)CCCCCCC`, in [1], the pEC50 is less than 4.30.

For `CCCCCCCCCC(=O)O[C@@H]1[C@@H](C)[C@@]2(O)[C@@H](C=C(CO)C[C@@]3(O)C(=O)C(C)=C[C@@H]23)[C@@H]2C(C)(C)[C@]12OC(=O)CCCCCCCCC`, the pEC50 in assay [1] is 6.43; in assay [5], 5.20; in assay [6], less than 5.22; in assay [7], 6.49. The result in the assay with HEK293 [10] was Active.

For `CCCC(=O)O[C@@H]1[C@@H](C)[C@@]2(O)[C@@H](C=C(CO)C[C@]3(O)C(=O)C(C)=C[C@@H]23)[C@@H]2C(C)(C)[C@]12OC(=O)CCC`, the pEC50 in assay [1] is 4.65.

For `CCCCCCCCCC(=O)O[C@@]12[C@H](O)[C@@H](C)[C@@]3(O)[C@@H](C=C(CO)C[C@@]4(O)C(=O)C(C)=C[C@@H]34)[C@@H]1C2(C)C`, the pEC50 in assay [1] is 6.35. For the same molecule, in the assay with HEK293 [10], the result was Active.
